# Measurements published in ChEMBL document CHEMBL3399929 (Bioorg Med Chem, 2015).
# The source made the active and inactive calls. The rule behind the calls is not given here.
# What was measured:
# [1] = Elimination half life in Sprague-Dawley rat at 1 mg/kg, iv; format: ADME, organism-based; design: dose 1 mg/kg, route intravenous; details: in vivo, read-out: beta t1/2 (converted)
# Summary of the method: (§1)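 Male Sprague–Dawley rats (250 ± 25 g) each received a single oral dose of 10 mg/kg or an intravenous dose of 1 mg/kg. Plasma concentration–time profiles were obtained with three rats per time point. Parameters were calculated with a two-compartmental model, and values are averages of three rats. Cmax is given as mean ± SEM.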
# Rattus norvegicus [2] = experiment: Volume of distribution at steady state in Sprague-Dawley rat at 10 mg/kg, po; format: ADME, organism-based; design: dose 10 mg/kg, route oral; details: in vivo; summary of the method: as §1
# Candida parapsilosis = experiment: Antifungal activity against Candida parapsilosis ATCC 22019 at 50 ug/ml; format: functional, organism-based
# Candida albicans = experiment: Antifungal activity against Candida albicans at 50 ug/ml; format: functional, organism-based
# Rattus norvegicus [3] = experiment: AUC in Sprague-Dawley rat at 10 mg/kg, po; format: ADME, organism-based, Plasma; design: dose 10 mg/kg, route oral; details: in vivo; summary of the method: as §1
# [4] = Selectivity index, ratio of CC50 for African green monkey Vero cells to MIC100 for Mycobacterium tuberculosis H37Rv; format: toxicity, cell-based; details: read-out: Selectivity Index
# Summary of the method: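 Selectivity index is CC50 from the Vero resazurin assay divided by the agar-dilution MIC against H37Rv.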
# [5] = test system: Mycobacterium tuberculosis; experiment: Antimycobacterial activity against Mycobacterium tuberculosis H37Rv infected in mouse chronic TB model assessed as log reduction in spleen at 87 umol/kg administered via esophageal cannula 6 times a week for 4 weeks relative to untreated control; format: functional
# [6] = test system: Mycobacterium tuberculosis; experiment: Antimycobacterial activity against Mycobacterium tuberculosis H37Rv after 4 weeks by agar dilution assay; format: functional
# Summary of the method: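 Agar dilution method. DMSO stocks (5 mg/mL) were serially diluted in DMSO, and 0.1 mL of each was mixed into 1.9 mL Middlebrook 7H10 agar with OADC and set as slants. Each tube received about 10^5 bacilli from a 3-week Lowenstein–Jensen culture suspended in saline with 0.05% Tween-80. Tubes were incubated at 37 °C for 4 weeks. MIC was the lowest concentration with no visible growth.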
# [7] = test system: Mycobacterium tuberculosis; experiment: Antimycobacterial activity against Mycobacterium tuberculosis H37Rv infected in mouse chronic TB model assessed as survival rate at 173 umol/kg administered via esophageal cannula 6 times a week for 4 weeks relative to untreated control; format: functional
# Summary of the method: (§2)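 Male Balb/C mice (8–10 weeks, 18–20 g), ten per group, were infected intravenously with 5 × 10^6 CFU H37Rv in 0.2 mL. Dosing by gavage began on day 1, six times weekly for 4 weeks, with the last dose on day 28. Survival was followed to day 30. Survivors were sacrificed on day 30, and lung and spleen homogenates were plated on 7H10/OADC at 37 °C for 4–6 weeks. Results were compared with an untreated infected group.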
# [8] = test system: Mycobacterium tuberculosis H37Rv; experiment: Inhibition of Mycobacterium tuberculosis H37Rv ATP synthase assessed as reduction in total ATP content at 12.5 ug/ml after 18 hrs by bead-vortexing settling method
# Summary of the method: (§3)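 H37Rv was declumped by bead-vortexing and settling, adjusted to McFarland 1, then diluted 100-fold. Portions of 1 mL in tubes with 0.5 mm glass beads were exposed to compound for 18 h at 37 °C. Samples were heated 8–10 min, chilled on ice, and bead-beater lysed. Cleared lysate ATP was measured by luciferase assay.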
# [9] = test system: Mycobacterium tuberculosis; experiment: Antimycobacterial activity against Mycobacterium tuberculosis H37Rv infected in mouse chronic TB model assessed as log reduction in lungs at 87 umol/kg administered via esophageal cannula 6 times a week for 4 weeks relative to untreated control; format: functional
# [10] = Mean residence time in Sprague-Dawley rat at 10 mg/kg, po; format: ADME, organism-based; design: dose 10 mg/kg, route oral; details: in vivo; summary of the method: as §1
# Escherichia coli = experiment: Antibacterial activity against Escherichia coli ATCC 9637 at 50 ug/ml; format: functional, organism-based
# [11] = Cytotoxicity against African green monkey Vero cells after 72 hrs yb resazurin assay; format: cell-based; details: chlorocebus sabaeus
# Summary of the method: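 Vero cells were seeded overnight in RPMI with 10% heat-inactivated FBS at 37 °C, 5% CO2. Cells were exposed in triplicate to concentrations from 100 to 1.56 µg/mL for 72 h. Resazurin (0.1%) was then added for 4–5 h, and fluorescence was read at ex 530/em 590 nm. CC50 was derived from the fluorescence plot.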
# [12] = test system: Mycobacterium tuberculosis H37Rv; experiment: Inhibition of Mycobacterium tuberculosis H37Rv ATP synthase assessed as reduction in total ATP content at 50 ug/ml after 18 hrs by bead-vortexing settling method; summary of the method: as §3
# [13] = test system: Mycobacterium tuberculosis; experiment: Bactericidal activity against non-replicating Mycobacterium tuberculosis H37Rv Wayne model under hypoxic/oxygen depleted conditions assessed as log reduction after 4 days by serial dilution assay; format: functional
# Summary of the method: (§4)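 Wayne hypoxia model. A mid-log 7H9 culture was diluted to about 10^5 cfu/mL, and 10 mL was sealed in 20 mL headspace vials. Vials were stirred slowly at 37 °C for 20–22 days, until methylene blue indicator (1.5 µg/mL) decolorized. Drug was then injected through the septum, and vials were incubated 4 more days at 37 °C. Tests were run in duplicate, with CFU counted on 7H10 agar plates.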
# Sporothrix schenckii = experiment: Antifungal activity against Sporothrix schenckii at 50 ug/ml; format: functional, organism-based
# [14] = test system: Mycobacterium tuberculosis; experiment: Antimycobacterial activity against Mycobacterium tuberculosis H37Rv infected in mouse chronic TB model assessed as log reduction in lungs at 173 umol/kg administered via esophageal cannula 6 times a week for 4 weeks relative to untreated control; format: functional
# [15] = Inhibition of Swiss mouse liver ATP synthase after 1 hr
# Summary of the method: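 Liver mitochondria came from an overnight-fasted adult Swiss mouse, isolated by differential centrifugation in sucrose/Tris-MOPS/EGTA buffer pH 7.4 and assayed the same day. Mitochondria (100 µg) were stirred at room temperature with 100 µM compound in Tris/HCl, sucrose, 5 mM MgCl2 and 100 µM diadenosine pentaphosphate, pH 7.4. The reaction was started with 1 mM ADP, 20 mM Pi and 50 mM succinate, stopped after 1 h with EDTA-TCA, and ATP was read by luciferase.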
# Klebsiella pneumoniae = experiment: Antibacterial activity against Klebsiella pneumoniae ATCC 27736 at 50 ug/ml; format: functional, organism-based
# [16] = Selectivity ratio of IC50 for Mycobacterium smegmatis TMC 607 ATP synthase to IC50 for Swiss mouse liver ATP synthase
# [17] = AUC in Sprague-Dawley rat at 1 mg/kg, iv; format: ADME, organism-based; design: dose 1 mg/kg, route intravenous; details: plasma; summary of the method: as §1
# [18] = test system: Mycobacterium tuberculosis; experiment: Antimycobacterial activity against Mycobacterium tuberculosis H37Rv infected in mouse chronic TB model assessed as survival rate at 87 umol/kg administered via esophageal cannula 6 times a week for 4 weeks relative to untreated control; format: functional; summary of the method: as §2
# [19] = Tmax in Sprague-Dawley rat at 10 mg/kg, po; format: ADME, organism-based; design: dose 10 mg/kg, route oral; details: in vivo; summary of the method: as §1
# Cryptococcus neoformans = experiment: Antifungal activity against Cryptococcus neoformans at 50 ug/ml; format: functional, organism-based
# [20] = test system: Mycobacterium tuberculosis; experiment: Bactericidal activity against non-replicating Mycobacterium tuberculosis H37Rv Wayne model under hypoxic/oxygen depleted conditions assessed as log reduction at 100 ug/ml after 4 days by serial dilution assay; format: functional; summary of the method: as §4
# [21] = test system: Mycobacterium tuberculosis; experiment: Bactericidal activity against non-replicating Mycobacterium tuberculosis H37Rv Wayne model under hypoxic/oxygen depleted conditions assessed as log reduction at 10 ug/ml after 4 days by serial dilution assay; format: functional; summary of the method: as §4
# Aspergillus fumigatus = experiment: Antifungal activity against Aspergillus fumigatus at 50 ug/ml; format: functional, organism-based
# [22] = Oral bioavailability in Sprague-Dawley rat at 10 mg/kg; format: ADME, organism-based; details: in vivo; summary of the method: as §1
# Pseudomonas aeruginosa = experiment: Antibacterial activity against Pseudomonas aeruginosa ATCC BAA-427 at 50 ug/ml; format: functional, organism-based
# Rattus norvegicus [23] = experiment: Clearance in Sprague-Dawley rat at 10 mg/kg, po; format: ADME, organism-based; design: dose 10 mg/kg, route oral; details: in vivo; summary of the method: as §1
# Staphylococcus aureus = experiment: Antibacterial activity against Staphylococcus aureus ATCC 25923 at 50 ug/ml; format: functional, organism-based
# [24] = test system: Mycobacterium tuberculosis; experiment: Antimycobacterial activity against Mycobacterium tuberculosis H37Rv infected in mouse chronic TB model assessed as log reduction in spleen at 173 umol/kg administered via esophageal cannula 6 times a week for 4 weeks relative to untreated control; format: functional
# [25] = Tmax in Sprague-Dawley rat at 1 mg/kg, iv; format: ADME, organism-based; design: dose 1 mg/kg, route intravenous; details: in vivo; summary of the method: as §1
# [26] = Cmax in Sprague-Dawley rat at 1 mg/kg, iv; format: ADME, organism-based; design: dose 1 mg/kg, route intravenous; details: in vivo; summary of the method: as §1
# [27] = Clearance in Sprague-Dawley rat at 1 mg/kg, iv; format: ADME, organism-based; design: dose 1 mg/kg, route intravenous; details: in vivo; summary of the method: as §1
# [28] = Cmax in Sprague-Dawley rat at 10 mg/kg, po; format: ADME, organism-based; design: dose 10 mg/kg, route oral; details: in vivo; summary of the method: as §1
# [29] = Elimination half life in Sprague-Dawley rat at 10 mg/kg, po; format: ADME, organism-based; design: dose 10 mg/kg, route oral; details: in vivo, read-out: beta t1/2 (converted); summary of the method: as §1
# [30] = Volume of distribution at steady state in Sprague-Dawley rat at 1 mg/kg, iv; format: ADME, organism-based; design: dose 1 mg/kg, route intravenous; details: in vivo, read-out: Vdss; summary of the method: as §1
# [31] = Inhibition of Mycobacterium smegmatis TMC 607 ATP synthase incubated for 10 mins prior to NADH addition measured after 1 hr by luminescence assay; design: species or system Mycolicibacterium smegmatis; details: read-out: IC50
# [32] = test system: Trichophyton mentagrophytes; experiment: Antifungal activity against Trichophyton mentagrophytes at 50 ug/ml; format: functional, organism-based
compound,measurement,setting,value
CCN(CC)Cc1cc(N(c2cc(C)nc3cc(Cl)ccc23)S(=O)(=O)c2cccc(Cl)c2Cl)ccc1O,half-life,[1],8.84 h
same,Vdss,Rattus norvegicus [2],0.41 L/kg
same,Activity,Candida parapsilosis,inactive
same,Activity,Candida albicans,inactive
same,AUC,Rattus norvegicus [3],2813 ng·h/mL
same,selectivity ratio,[4],> 96
same,log10cfu,[5],1
same,MIC100,[6],3.12 µg/mL
same,Survival,[7],60%
same,inhibition,[8],60%
same,log10cfu,[9],1
same,MRT,[10],6.69 h
same,Activity,Escherichia coli,inactive
same,CC50 at 72 h,[11],> 300 µg/mL
same,inhibition,[12],31%
same,MIC100,[13],3.12 µg/mL
same,Activity,Sporothrix schenckii,inactive
same,log10cfu,[14],2.12
same,IC50,[15],> 100000 nM
same,Activity,Klebsiella pneumoniae,inactive
same,Ratio IC50,[16],> 155
same,AUC,[17],16400 ng·h/mL
same,Survival,[18],40%
same,Tmax,[19],0.5 h
same,Activity,Cryptococcus neoformans,inactive
same,log10CFU/ml,[20],2.34
same,log10CFU/ml,[21],1.14
same,Activity,Aspergillus fumigatus,inactive
same,bioavailability,[22],1.72%
same,Activity,Pseudomonas aeruginosa,inactive
same,CL,Rattus norvegicus [23],1 mL/min/kg
same,Activity,Staphylococcus aureus,inactive
same,log10cfu,[24],2.12
same,Tmax,[25],5 min
same,Cmax,[26],2420 ng/mL
same,clearance,[27],1.17 mL/min/kg
same,Cmax,[28],616 ng/mL
same,half-life,[29],4.2 h
same,Vd,[30],0.84 L/kg
same,IC50,[31],510 nM
same,Activity,[32],inactive
